# Results as given in ChEMBL document CHEMBL4028903 (J Med Chem, 2017).
# Calls of active or inactive are those of the source. The rule behind the calls is not given here.
# What was measured:
# [1] = Oral bioavailability in rat at 10 mg/kg administered via gavage by LC-MS/MS analysis; format: ADME, organism-based; details: in vivo
# How it was run: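 Rats were dosed IV as a solution in 75% PEG300:25% D5W, or orally as a suspension in 0.5% methylcellulose, 0.5% Tween80 and 99% water.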
# [2] = target: T1, Bile acid receptor (Rattus norvegicus) (UniProt Q62735); assay: Agonist activity at FXR in rat primary hepatocytes assessed as induction of BSEP mRNA level after 24 hrs by qPCR analysis; format: cell-based
# T1 sequence (whole entry): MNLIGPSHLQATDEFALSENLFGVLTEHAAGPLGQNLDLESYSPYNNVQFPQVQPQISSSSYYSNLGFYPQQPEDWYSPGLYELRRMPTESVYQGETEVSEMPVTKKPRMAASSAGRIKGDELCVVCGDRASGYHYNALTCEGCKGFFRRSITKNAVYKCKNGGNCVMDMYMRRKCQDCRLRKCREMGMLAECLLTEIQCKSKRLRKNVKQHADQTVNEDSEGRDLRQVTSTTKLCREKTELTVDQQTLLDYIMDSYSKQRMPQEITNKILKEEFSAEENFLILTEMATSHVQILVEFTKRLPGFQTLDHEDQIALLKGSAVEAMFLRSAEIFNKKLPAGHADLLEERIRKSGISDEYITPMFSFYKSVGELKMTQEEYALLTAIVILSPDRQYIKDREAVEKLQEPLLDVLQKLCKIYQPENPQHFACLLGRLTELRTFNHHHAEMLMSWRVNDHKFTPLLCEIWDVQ
# Rattus norvegicus [3] = assay: In vivo agonist activity at FXR in po dosed Sprague-Dawley rat assessed as induction of SHP mRNA level in liver administered as single dose after 7 hrs post dose by qPCR analysis; format: functional, organism-based
# Rattus norvegicus [4] = assay: In vivo agonist activity at FXR in Sprague-Dawley rat assessed as induction of BSEP mRNA level in liver at >0.1 mg/kg, po qd for 14 days measured 7 hrs post last dose on day 14 by qPCR analysis; format: functional, organism-based
# Rattus norvegicus [5] = assay: In vivo agonist activity at FXR in Sprague-Dawley rat assessed as downregulation of CYP8B1 mRNA level in liver at 0.003 mg/kg, po qd for 14 days measured 7 hrs post last dose on day 14 by qPCR analysis; format: functional, organism-based
# Rattus norvegicus [6] = assay: In vivo agonist activity at FXR in po dosed Sprague-Dawley rat assessed as induction of BSEP mRNA level in liver administered once daily for 14 days measured 7 hrs post last dose on day 14 by qPCR analysis; format: functional
# Rattus norvegicus [7] = assay: In vivo agonist activity at FXR in po dosed Sprague-Dawley rat assessed as induction of SHP mRNA level in ileum administered once daily for 14 days measured 7 hrs post last dose on day 14 by qPCR analysis; format: functional
# Rattus norvegicus [8] = assay: In vivo agonist activity at FXR in po dosed Sprague-Dawley rat assessed as induction of FGF15 mRNA level in ileum administered once daily for 14 days measured 7 hrs post last dose on day 14 by qPCR analysis; format: functional
# [9] = Drug uptake in Sprague-Dawley rat plasma at 0.1 mg/kg, po qd administered via gavage measured 7 hrs post last dose on day 14 by LC-MS/MS analysis; format: ADME, organism-based
# [10] = Drug uptake in Sprague-Dawley rat liver at 0.01 mg/kg, po qd administered via gavage measured 1 hr post last dose on day 14 by LC-MS/MS analysis; format: ADME, organism-based; details: read-out: Drug uptake
# How it was run: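 Drug concentration in liver was quantified from tissue homogenates, so these are total levels. Unbound liver concentration was not determined.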
# Rattus norvegicus [11] = assay: Dose normalized AUC (0 to 24 hrs) in Sprague-Dawley rat at 1 mg/kg, po qd administered via gavage measured on day 1 by LC-MS/MS analysis; format: ADME, organism-based; details: in vivo
# Rattus norvegicus [12] = assay: Dose normalized AUC (0 to 24 hrs) in Sprague-Dawley rat at 0.003 mg/kg, po qd administered via gavage measured on day 11 by LC-MS/MS analysis; format: ADME, organism-based; details: in vivo
# [13] = AUC (0 to 24 hrs) in Sprague-Dawley rat at 0.3 mg/kg, po qd administered via gavage measured on day 11 by LC-MS/MS analysis; format: ADME, organism-based; parameters: dose 0.3 mg/kg, time < 24 hr, route oral; details: in vivo
# [14] = Cmax in Sprague-Dawley rat at 0.3 mg/kg, po qd administered via gavage measured on day 1 by LC-MS/MS analysis; format: ADME, organism-based; parameters: dose 0.3 mg/kg, route oral; details: in vivo
# [15] = Cmax in Sprague-Dawley rat at 0.03 mg/kg, po qd administered via gavage measured on day 11 by LC-MS/MS analysis; format: ADME, organism-based; parameters: dose 0.03 mg/kg, route oral; details: in vivo
# [16] = Cmax in Sprague-Dawley rat at 0.03 mg/kg, po qd administered via gavage measured on day 1 by LC-MS/MS analysis; format: ADME, organism-based; parameters: dose 0.03 mg/kg, route oral; details: in vivo
# [17] = Cmax in Sprague-Dawley rat at 0.01 mg/kg, po qd administered via gavage measured on day 11 by LC-MS/MS analysis; format: ADME, organism-based; parameters: dose 0.01 mg/kg, route oral; details: in vivo
# [18] = Cmax in Sprague-Dawley rat at 0.003 mg/kg, po qd administered via gavage measured on day 11 by LC-MS/MS analysis; format: ADME, organism-based; parameters: dose 0.003 mg/kg, route oral; details: in vivo
# [19] = Cmax in Sprague-Dawley rat at 0.003 mg/kg, po qd administered via gavage measured on day 1 by LC-MS/MS analysis; format: ADME, organism-based; parameters: dose 0.003 mg/kg, route oral; details: in vivo
# [20] = Protein binding in dog plasma at 0.5 mg/kg, iv or 2 mg/kg, po administered via gavage by LC-MS/MS analysis; format: ADME, organism-based, Canis lupus familiaris; details: read-out: PPB
# [21] = AUC in rat at 1 mg/kg, po administered via gavage by LC-MS/MS analysis; format: ADME, organism-based; details: in vivo
# How it was run: (§1)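 Single oral dose given as a suspension in 0.5% methylcellulose, 0.5% Tween80 and 99% water. Doses were 10 mg/kg in mouse, 1 mg/kg in rat and 2 mg/kg in dog.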
# [22] = Cmax in rat at 1 mg/kg, po administered via gavage by LC-MS/MS analysis; format: ADME, organism-based; parameters: dose 1 mg/kg, route oral; details: in vivo; how it was run: as §1
# Mus musculus = assay: Drug metabolism in mouse assessed as taurine conjugated metabolite formation at 5 mg/kg, iv or 10 mg/kg, po administered via gavage by LC-MS/MS analysis; format: ADME, organism-based; details: in vivo
# Canis familiaris = assay: Drug metabolism in dog assessed as taurine conjugated metabolite formation at 0.5 mg/kg, iv or 2 mg/kg, po administered via gavage by LC-MS/MS analysis; format: ADME, organism-based, Canis lupus familiaris; details: in vivo
# How it was run: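 Plasma samples were taken from the dog PK studies. The IV solution was 20% PEG300, 5% solutol and 75% carbonate buffer pH = 8. The PO suspension was 0.5% methylcellulose, 0.5% Tween80 and 99% water. Samples were screened for taurine- and glycine-conjugated metabolites and for the acylglucuronide.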
smiles,measurement,setting,value
O=C(O)c1cc(F)c2nc(N3C4CCC3CC(OCc3c(-c5ccccc5OC(F)(F)F)noc3C3CC3)C4)sc2c1 (centres undefined),bioavailability,[1],20%
same,Activity,[2],Dose-dependent effect
same,Activity,Rattus norvegicus [3],Dose-dependent effect
same,Activity,Rattus norvegicus [4],Active
same,Activity,Rattus norvegicus [5],Active
same,ED50,Rattus norvegicus [6],0.02 mg/kg
same,ED50,Rattus norvegicus [7],0.01 mg/kg
same,ED50,Rattus norvegicus [8],0.05 mg/kg
same,concentration at 7 h,[9],4.89 nM
same,concentration at 1 h,[10],8.35 nM
same,AUC/dose,Rattus norvegicus [11],461 nM·h
same,AUC/dose,Rattus norvegicus [12],756 nM·h
same,AUC at 24 h,[13],0.19 µM·h
same,Cmax,[14],13.5 nM
same,Cmax,[15],1.9 nM
same,Cmax,[16],1.5 nM
same,Cmax,[17],0.79 nM
same,Cmax,[18],0.26 nM
same,Cmax,[19],0.15 nM
same,fraction unbound,[20],0.001
same,AUC,[21],0.307 µM·h
same,Cmax,[22],53 nM
same,Drug metabolism,Mus musculus,Metabolite_Notdetected
same,Drug metabolism,Canis familiaris,Metabolite_Notdetected
